Results reported in article PMC8586590 (Bioactive Materials, 2021).

Experiments:
[1] = system: HepG2-luci cells; assay: Lung metastasis model; format: in vivo, Balb/c nude mice; conditions: after 30 days, i.v., 3 mg/kg HCPT equivalent, four injections, N=5
Summary of the method: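 Balb/c nude mice (4–6 weeks, 20 ± 2 g) received 1 × 10⁶ HepG2-luci cells in 200 μL serum-free DMEM via the tail vein. Six days later (day 0) they were randomised into six groups of five and dosed i.v. at 3 mg/kg HCPT-equivalent on days 0, 3, 6 and 9. Study ended at day 30: lungs fixed in Bouin's for 24 h and photographed, then formalin-fixed paraffin sections stained with H&E.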

[2] = system: HepG2 cells; assay: Cell inhibition, MTT assay; format: cell-based; conditions: Homo sapiens, HepG2, 48 h
[3] = format: in vivo, Balb/c nude mice; conditions: i.v., 3 mg/kg HCPT-equivalent
Summary of the method: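 Normal Balb/c nude mice (4–6 weeks, 16–19 g), six groups of five including saline, treated three times. Eye blood taken on days 1 and 5 after the third dose. For haematology, 300 μL into heparinised tubes; for biochemistry, 500 μL, centrifuged at 2500×g for 15 min and the supernatant used. Xenograft mice: body weight every three days and H&E of major organs at study end.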

[4] = system: HepG2 3D multicellular spheroids; assay: Multicellular spheroid; format: cell-based; conditions: HepG2 MCSs, 100 μM, medium replaced every two days, 7 days, N=3
Summary of the method: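 HepG2 3D spheroids held in 100 μM formulation, with medium replaced every two days; drug-free medium served as control. Spheroid volume calculated as V = 4/3πr³ from the radius and expressed relative to each spheroid's day-0 volume. Mean ± SD, N = 3.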

IC50 [2]: 0.84 µM
SMILES: CC[C@@]1(O)C(=O)OCc2c1cc1n(c2=O)Cc2cc3cc(O)ccc3nc2-1 [HCPT, 10-hydroxycamptothecin]
bioluminescence signal of HepG2-luci cells in the lung [1]: the strongest
blood parameters RBC, WBC, HGB, PLT (hematotoxicity) ([3]; three times, N=5): deteriorated
body weight during treatment ([3]; tumor-bearing mice): obvious weight loss
MCS volume relative to initial volume [4]: stable volume
